# Reference: ChEMBL document CHEMBL3808289, “Discovery of a Selective Series of Inhibitors of Plasmodium falciparum HDACs” (ACS Med Chem Lett, 2016)
# Experiments:
# HDAC1 = experiment: Selectivity index, ratio of IC50 for HDAC1 in human HeLa cells to EC50 for Plasmodium falciparum 3D7 infected human erythrocytes; assay type: toxicity, cell-based; details: read-out: Ratio IC50/EC50
# Histone deacetylase 1 = Histone deacetylase 1 (Homo sapiens, UniProt Q13547); experiment: Inhibition of recombinant human His-tagged HDAC1 expressed in insect cells preincubated for 10 mins followed by addition of FLUOR DE LYS as fluorescent substrate measured after 1 hr by spectrophotometry
# Chain of Histone deacetylase 1 (Q13547 whole entry): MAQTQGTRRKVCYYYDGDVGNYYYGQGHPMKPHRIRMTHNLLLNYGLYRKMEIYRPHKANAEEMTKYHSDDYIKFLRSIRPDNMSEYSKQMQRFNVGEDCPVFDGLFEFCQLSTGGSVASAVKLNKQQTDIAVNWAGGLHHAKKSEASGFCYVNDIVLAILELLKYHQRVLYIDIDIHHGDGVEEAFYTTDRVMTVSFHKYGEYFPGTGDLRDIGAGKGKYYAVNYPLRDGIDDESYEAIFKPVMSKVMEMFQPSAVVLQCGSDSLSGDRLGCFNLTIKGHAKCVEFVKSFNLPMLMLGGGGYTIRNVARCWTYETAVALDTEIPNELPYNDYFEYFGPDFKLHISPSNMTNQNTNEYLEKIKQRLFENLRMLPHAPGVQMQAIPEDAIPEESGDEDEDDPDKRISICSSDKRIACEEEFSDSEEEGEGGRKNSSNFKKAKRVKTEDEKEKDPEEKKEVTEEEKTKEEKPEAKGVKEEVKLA
# [1] = Inhibition of class 1 histone deacetylase in human HeLa cells using FLUOR DE LYS as fluorescent substrate after 4 hrs by spectrophotometry; assay type: cell-based
# In short: (§1)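 Cell-based read-outs (parasite growth in erythrocytes; class I HDAC activity in HeLa) were run with multiple repetitions of each assay to limit variability.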
# Plasmodium falciparum = experiment: Antimalarial activity against Plasmodium falciparum 3D7 infected human erythrocytes assessed as parasite growth inhibition after 72 hrs by spectrophotometry; assay type: functional, organism-based; details: 3D7, 72 h; in short: as §1
# [2] = Oral bioavailability in NMRI mouse at 10 mg/kg; assay type: ADME, organism-based; details: in vivo
# [3] = Clearance in NMRI mouse plasma 2 mg/kg, iv by LC-MS/MS analysis; assay type: ADME, organism-based
# Plasma = experiment: Drug uptake in NMRI mouse plasma at 10 mg/kg, po; assay type: ADME, organism-based; details: in vivo
Compound,selectivity ratio (HDAC1),IC50 (Histone deacetylase 1),IC50 [1],EC50 (Plasmodium falciparum),bioavailability [2],clearance [3],Drug uptake (Plasma)
CNC(=O)CCCCC[C@H](NC(=O)c1cncs1)c1ncc(-c2ccc3ccnc(OC)c3c2)[nH]1,4.1,2.62 µM,20.1 µM,4.86 µM,–,–,–
CNC(=O)CCCCC[C@H](NC(=O)c1cncs1)c1ncc(-c2ccc(-c3ccccc3)cc2)[nH]1,> 3.3,> 5 µM,> 25 µM,7.57 µM,–,–,–
CNC(=O)CCCCC[C@H](NC(=O)c1cncs1)c1ncc(-c2ccc(-c3cscn3)cc2)[nH]1,14,2.16 µM,8.13 µM,0.57 µM,–,–,–
CCC(=O)CCCCC[C@H](NC(=O)C12CCN(CC1)CC2)c1ncc(-c2ccc3ccccc3c2)[nH]1,2.5,0.0014 µM,0.094 µM,0.038 µM,–,–,–
CNC(=O)CCCCC[C@H](NC(=O)c1cncs1)c1ncc(-c2ccc3[nH]cnc3c2)[nH]1,> 2.1,> 2.5 µM,> 25 µM,12 µM,–,–,–
CNC(=O)CCCCC[C@H](NC(=O)c1cncs1)c1ncc(-c2cc3ccccc3nc2OC)[nH]1,–,–,0.89 µM,0.57 µM,10%,–,–
CNC(=O)CCCCC[C@H](NC(=O)c1cncs1)c1ncc(-c2ccc3[nH]nnc3c2)[nH]1,> 2.5,> 5 µM,> 25 µM,10.1 µM,–,–,–
CNC(=O)CCCCC[C@H](NC(=O)c1cncs1)c1ncc(-c2ccc3cccnc3c2)[nH]1,> 6.6,> 5 µM,> 25 µM,3.81 µM,–,–,–
CNC(=O)CCCCC[C@H](NC(=O)c1cncs1)c1ncc(-c2cc3ccccc3[nH]c2=O)[nH]1,> 54,> 2.5 µM,> 25 µM,0.5 µM,–,–,–
CNC(=O)CCCCC[C@H](NC(=O)c1cncs1)c1ncc(-c2ccc3cc(OC)ncc3c2)[nH]1,14,0.39 µM,1.37 µM,0.1 µM,–,–,–
CNC(=O)CCCCC[C@H](NC(=O)c1cncs1)c1ncc(-c2ccc3ccccc3c2C)[nH]1,> 1,23.9 µM,> 25 µM,23.7 µM,–,–,–
CNC(=O)CCCCC[C@H](NC(=O)c1cncs1)c1ncc(-c2ccc3[nH]ncc3c2)[nH]1,12,2.12 µM,7.63 µM,0.63 µM,–,–,–
CNC(=O)CCCCC[C@H](NC(=O)C12CCN(CC1)CC2)c1ncc(-c2cc3ccccc3nc2OC)[nH]1,4.7,0.25 µM,2.45 µM,0.52 µM,–,10 mL/min/kg,Not Active
CNC(=O)CCCCC[C@H](NC(=O)c1cncs1)c1ncc(-c2ccc3ccccc3c2)[nH]1,5.7,0.32 µM,1.7 µM,0.3 µM,–,–,–
CNC(=O)CCCCC[C@H](NC(=O)c1cncs1)c1ncc(-c2ccc3cc(C(F)(F)F)ncc3c2)[nH]1,20,0.29 µM,2.04 µM,0.1 µM,–,–,–
CNC(=O)CCCCC[C@H](NC(=O)Cn1ccnn1)c1ncc(-c2cc3ccccc3nc2OC)[nH]1,3.8,1.76 µM,6.65 µM,1.76 µM,20%,–,–
CNC(=O)CCCCC[C@H](NC(=O)c1cncs1)c1ncc(-c2ccc3ccncc3c2)[nH]1,18,0.6 µM,4.75 µM,0.27 µM,–,–,–
CNC(=O)CCCCC[C@H](NC(=O)c1cncs1)c1ncc(-c2ccc(-n3cccn3)cc2)[nH]1,23,2.49 µM,20.5 µM,0.9 µM,–,–,–
CNC(=O)CCCCC[C@H](NC(=O)c1cncs1)c1ncc(-c2ccc3[nH]ccc3c2)[nH]1,19,1.28 µM,6.33 µM,0.33 µM,–,–,–
CNC(=O)CCCCC[C@H](NC(=O)c1cncs1)c1ncc(-c2cccc3cccnc23)[nH]1,> 3,> 2.5 µM,> 25 µM,8.28 µM,–,–,–
